Assay [1] deals with Raji. In words: Survival of Raji cells at 3.2 nmol by trypan blue staining method. It counts as functional, Homo sapiens. In short, it runs like this:
(§1)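 Raji cells (EBV genome-carrying, non-producer) grown to 10⁶ cells/mL, centrifuged, resuspended in RPMI 1640 with 10% FCS, 4 mM n-butyric acid and 32 pmol TPA (20 ng/mL), plus test compound in DMSO (32, 16, 3.2 or 0.32 nmol; 1000–10 mol ratio/TPA). Incubated 37 °C, 48 h; viability counted by hemocytometer with Trypan Blue; ≥60% survival required.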

Assay [2] concerns Human gammaherpesvirus 4. In words: TPA-induced EBV early antigen activation in Raji cells at 16 nmol relative to control.
Assay [3] deals with Human gammaherpesvirus 4. In words: TPA-induced EBV early antigen activation in Raji cells at 3.2 nmol relative to control.
The test system of assay [4] is Raji. In words: Survival of Raji cells at 16 nmol by trypan blue staining method. It is filed as functional, Homo sapiens. In a few lines:
as §1

Assay [5] relates to Human gammaherpesvirus 4. In words: TPA-induced EBV early antigen activation in Raji cells at 0.32 nmol relative to control.
For assay [6], the system named is Human gammaherpesvirus 4. In words: TPA-induced EBV early antigen activation in Raji cells at 32 nmol relative to control.
The subject of assay [7] is Raji. In words: Survival of Raji cells at 32 nmol by trypan blue staining method. It counts as functional, Homo sapiens. In short, it runs like this:
as §1

The test system of assay [8] is Raji. In words: Survival of Raji cells at 0.32 nmol by trypan blue staining method. It is filed as functional, Homo sapiens. In short, it runs like this: as §1

As to `COc1cccc(O)c1C/C=C/c1ccccc1`, the Survival in the assay with Raji [1] is greater than 80%; with Raji [4] it was greater than 80%; in the assay on Raji [7], 60%; with Raji [8] it was greater than 80%. Further, the EBV-EA activation was 43.7% with Human gammaherpesvirus 4 [2], 70.5% in the assay with Human gammaherpesvirus 4 [3], 100% in the assay on Human gammaherpesvirus 4 [5] and 18.3% with Human gammaherpesvirus 4 [6].

In the case of `COc1c(C/C=C/c2ccccc2)ccc(O)c1O` [HYDROXYOBUSTYRENE], the Survival was greater than 80% with Raji [1], greater than 80% with Raji [4], 60% in the assay on Raji [7] and greater than 80% with Raji [8]. Further, the EBV-EA activation turned out to be 41.3% in the assay on Human gammaherpesvirus 4 [2], 71% in the assay with Human gammaherpesvirus 4 [3], 100% with Human gammaherpesvirus 4 [5] and 10.2% with Human gammaherpesvirus 4 [6].

On to `COc1cc(/C=C/Cc2ccc(OC)c(O)c2O)ccc1OC(C)=O`, for which the Survival with Raji [1] is greater than 80%; with Raji [4], greater than 80%; with Raji [7], 60%; with Raji [8] it was greater than 80%. The EBV-EA activation in the assay on Human gammaherpesvirus 4 [2] stood at 37.6%; in the assay on Human gammaherpesvirus 4 [3] it was 74.6%; with Human gammaherpesvirus 4 [5], 100%; in the assay with Human gammaherpesvirus 4 [6], 10%.

Regarding `COc1ccc(C/C=C/c2ccccc2)c(OC)c1O`, the Survival in the assay on Raji [1] is recorded as greater than 80%; in the assay on Raji [4], greater than 80%; in the assay on Raji [7], 60%; in the assay with Raji [8], greater than 80%. Moreover, the EBV-EA activation is listed as 41.2% with Human gammaherpesvirus 4 [2], 76.9% in the assay on Human gammaherpesvirus 4 [3], 100% in the assay on Human gammaherpesvirus 4 [5] and 14.1% in the assay with Human gammaherpesvirus 4 [6].

Take `COc1cc(/C=C/Cc2ccc(OC)c(O)c2OCC=C(C)C)ccc1O`: the Survival was greater than 80% in the assay with Raji [1], greater than 80% with Raji [4], 70% in the assay on Raji [7] and greater than 80% in the assay with Raji [8]. Also, the EBV-EA activation was found to be 27.8% in the assay on Human gammaherpesvirus 4 [2], 63.2% in the assay with Human gammaherpesvirus 4 [3], 88.1% in the assay on Human gammaherpesvirus 4 [5] and 0% with Human gammaherpesvirus 4 [6].

As for `COc1ccc(C/C=C/c2ccccc2)c(OC)c1OC`, the Survival is given as greater than 80% in the assay with Raji [1], greater than 80% with Raji [4], 60% in the assay with Raji [7] and greater than 80% in the assay with Raji [8]. Also, the EBV-EA activation came to 41.5% in the assay on Human gammaherpesvirus 4 [2], 76.6% in the assay on Human gammaherpesvirus 4 [3], 100% with Human gammaherpesvirus 4 [5] and 14.2% with Human gammaherpesvirus 4 [6].

As to `COc1c(C/C=C/c2ccccc2)ccc(OCC=C(C)C)c1OC`, the Survival in the assay on Raji [1] was greater than 80%; in the assay on Raji [4], greater than 80%; in the assay on Raji [7], 70%; in the assay with Raji [8] it was greater than 80%. Also, the EBV-EA activation is 29.8% in the assay with Human gammaherpesvirus 4 [2], 68.2% in the assay with Human gammaherpesvirus 4 [3], 91.5% in the assay with Human gammaherpesvirus 4 [5] and 0% with Human gammaherpesvirus 4 [6].

On to `COc1ccc(C/C=C/c2ccccc2)c(O)c1OC`, for which the Survival with Raji [1] is on record as greater than 80%; in the assay on Raji [4] it was greater than 80%; in the assay with Raji [7], 60%; in the assay on Raji [8], greater than 80%. Also, the EBV-EA activation with Human gammaherpesvirus 4 [2] was found to be 45.5%; with Human gammaherpesvirus 4 [3], 76.2%; in the assay with Human gammaherpesvirus 4 [5], 100%; in the assay with Human gammaherpesvirus 4 [6] it was 13.3%.

Regarding `COc1ccc(C/C=C/c2ccccc2)c(O)c1OCC=C(C)C`, the Survival in the assay with Raji [1] was greater than 80%; in the assay on Raji [4] it was greater than 80%; in the assay on Raji [7], 70%; in the assay on Raji [8] it was greater than 80%. The EBV-EA activation is on record as 30.6% in the assay with Human gammaherpesvirus 4 [2], 65.6% in the assay with Human gammaherpesvirus 4 [3], 90.8% with Human gammaherpesvirus 4 [5] and 0% in the assay with Human gammaherpesvirus 4 [6].

The values are drawn from ChEMBL document CHEMBL1147206, “Synthetic cinnamylphenol derivatives as cancer chemopreventive agents” (2007).
